Results as given in ChEMBL document CHEMBL1165950, “Design and synthesis of new potent anticancer pyrazoles with high FLT3 kinase inhibitory selectivity” (Bioorg Med Chem, 2010).

Assays:
Format in all cases: functional
NCI-H522 [1] = test: Cytotoxicity against human NCI-H522 cells assessed as cell growth at 100 nM after 48 hrs by sulforhodamine B assay; settings: NCI-H522, 48 h, read-out: Activity
COLO 205 [2] = test: Cytotoxicity against human COLO205 cells assessed as cell growth at 100 nM after 48 hrs by sulforhodamine B assay; settings: COLO 205, 48 h, read-out: Activity
KM12 = test: Cytotoxicity against human KM12 cells assessed as cell growth at 100 nM after 48 hrs by sulforhodamine B assay; settings: KM12, 48 h, read-out: Activity
SW-620 [3] = test: Cytotoxicity against human SW620 cells assessed as cell growth at 100 nM after 48 hrs by sulforhodamine B assay; settings: SW-620, 48 h, read-out: Activity
SK-OV-3 = test: Cytotoxicity against human SKOV3 cells assessed as cell growth at 100 nM after 48 hrs by sulforhodamine B assay; settings: SK-OV-3, 48 h, read-out: Activity
HL-60(TB) [4] = test: Cytotoxicity against human HL-60(TB) cells assessed as cell growth at 0.01 uM after 48 hrs by sulforhodamine B assay; settings: HL-60, 48 h, read-out: Activity
In short: (§1)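 NCI 60-cell panel. Cells are grown in RPMI 1640 with 5% FBS and 2 mM L-glutamine, seeded at 5000–40,000 cells/well according to doubling time, and preincubated 24 h. Time-zero plates are TCA-fixed. Compound from DMSO stock is given at five 10-fold or 1/2-log concentrations for 48 h at 37 °C, 5% CO2. Suspension cells are fixed with 80% TCA (final 16%) and SRB-stained, with absorbance at 515 nm. Percent growth is derived from Tz, control and test readings.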

K562 [5] = test: Cytotoxicity against human K562 cells assessed as cell growth at 0.01 uM after 48 hrs by sulforhodamine B assay; settings: K562, 48 h, read-out: Activity
MDA-MB-231 = test: Cytotoxicity against human MDA-MB-231 cells assessed as cell growth at 10 uM; settings: read-out: Activity
In short: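 NCI-60 screen: cells grown in RPMI 1640 with 5% FBS and 2 mM L-glutamine, plated at 5000–40,000 cells/well according to doubling time, and preincubated 24 h at 37 °C, 5% CO2. The single 10 µM dose (DMSO stock) was added, then incubated 48 h. Cells were TCA-fixed and stained with 0.4% SRB, read at 515 nm, and growth % calculated against time-zero and control plates.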

CCRF-CEM = test: Cytotoxicity against human CCRF-CEM cells assessed as cell growth at 0.001 uM after 48 hrs by sulforhodamine B assay; settings: read-out: Activity
In short: (§2)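 NCI-60 five-dose screen. Cells were grown in RPMI 1640 with 5% FBS and 2 mM L-glutamine, plated at 5000–40,000 cells/well and preincubated for 24 h. Time-zero plates were TCA-fixed. DMSO-solubilized drug was added at five concentrations (10-fold or ½-log serial dilutions) for 48 h at 37 °C, 5% CO2. Cells were TCA-fixed, stained with 0.4% SRB and read at 515 nm. Percent growth used time-zero, control and test absorbances.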

M14 = test: Cytotoxicity against human M14 cells assessed as cell growth at 1 uM after 48 hrs by sulforhodamine B assay; settings: M14, 48 h, read-out: Activity
MDA-MB-435 [6] = test: Cytotoxicity against human MDA-MB-435 cells assessed as cell growth at 1 uM after 48 hrs by sulforhodamine B assay; settings: MDA-MB-435, 48 h, read-out: Activity
A549 = test: Cytotoxicity against human A549 cells assessed as cell growth at 0.01 uM after 48 hrs by sulforhodamine B assay; settings: A549, 48 h, read-out: Activity; in short: as §2
HOP-92 = test: Cytotoxicity against human HOP92 cells assessed as cell growth at 0.01 uM after 48 hrs by sulforhodamine B assay; settings: HOP-92, 48 h, read-out: Activity
NCI-H522 [7] = test: Cytotoxicity against human NCI-H522 cells assessed as cell growth at 0.01 uM after 48 hrs by sulforhodamine B assay; settings: NCI-H522, 48 h, read-out: Activity
COLO 205 [8] = test: Cytotoxicity against human COLO205 cells assessed as cell growth at 0.01 uM after 48 hrs by sulforhodamine B assay; settings: COLO 205, 48 h, read-out: Activity; in short: as §2
SW-620 [9] = test: Cytotoxicity against human SW620 cells assessed as cell growth at 0.01 uM after 48 hrs by sulforhodamine B assay; settings: SW-620, 48 h, read-out: Activity
MDA-MB-435 [10] = test: Cytotoxicity against human MDA-MB-435 cells assessed as cell growth at 0.001 uM after 48 hrs by sulforhodamine B assay; settings: MDA-MB-435, 48 h, read-out: Activity
SK-MEL-2 = test: Cytotoxicity against human SK-MEL-2 cells assessed as cell growth at 0.001 uM after 48 hrs by sulforhodamine B assay; settings: SK-MEL-2, 48 h, read-out: Activity
SK-MEL-5 = test: Cytotoxicity against human SK-MEL-5 cells assessed as cell growth at 0.001 uM after 48 hrs by sulforhodamine B assay; settings: SK-MEL-5, 48 h, read-out: Activity
[11] = Growth inhibition of human […] cells after 48 hrs by sulforhodamine B assay
In short: (§3)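 NCI 60-cell screen, five-dose mode. Cells grown in RPMI 1640 with 5% FBS and 2 mM L-glutamine and plated at 5000-40,000 cells/well according to doubling time. After 24 h preincubation, a Tz plate was TCA-fixed. Five concentrations (10-fold or 1/2 log dilutions) were applied for 48 h at 37 °C. SRB staining read at 515 nm. IC50 taken from [(Ti-Tz)/(C-Tz)]×100 = 50.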

HCT-116 = test: Growth inhibition of human HCT116 cells after 48 hrs by sulforhodamine B assay; settings: HCT-116, 48 h; in short: as §3
SW-620 [12] = test: Growth inhibition of human SW620 cells after 48 hrs by sulforhodamine B assay; settings: SW-620, 48 h; in short: as §3
NCI/ADR-RES = test: Growth inhibition of human NCI/ADR-RES cells after 48 hrs by sulforhodamine B assay; in short: as §3
K562 [13] = test: Cytotoxicity against human K562 cells assessed as cell growth at 100 nM after 48 hrs by sulforhodamine B assay; settings: K562, 48 h, read-out: Activity
[14] = Cytotoxicity against human RPMI8266 cells assessed as cell growth at 100 nM after 48 hrs by sulforhodamine B assay; settings: read-out: Activity
NCI-H460 = test: Cytotoxicity against human NCI-H460 cells assessed as cell growth at 100 nM after 48 hrs by sulforhodamine B assay; settings: NCI-H460, 48 h, read-out: Activity
UO-31 = test: Cytotoxicity against human UO31 cells assessed as cell growth at 1 uM after 48 hrs by sulforhodamine B assay; settings: UO-31, 48 h, read-out: Activity
HL-60(TB) [15] = test: Cytotoxicity against human HL-60(TB) cells assessed as cell growth at 10 uM after 48 hrs by sulforhodamine B assay; settings: HL-60, 48 h, read-out: Activity; in short: as §1
[16] = read-out: LC50 (the source's name)

COc1cc(C)cc(-c2c(-c3ccnc(-c4ccc(C(C)=O)cc4)c3)cnn2CC#N)c1
growth at 0.1 µM (NCI-H522 [1]): 76% | growth at 0.1 µM (COLO 205 [2]): 102% | growth at 0.1 µM (KM12): 85% | growth at 0.1 µM (SW-620 [3]): 71% | growth at 0.1 µM (SK-OV-3): 102% | growth at 0.01 µM (HL-60(TB) [4]): 99% | growth at 0.01 µM (K562 [5]): 80% | growth at 10 µM (MDA-MB-231): 63.8% | growth at 0.001 µM (CCRF-CEM): 96% | growth at 1 µM (M14): -19% | growth at 1 µM (MDA-MB-435 [6]): 17% | growth at 0.01 µM (A549): 84% | growth at 0.01 µM (HOP-92): 69% | growth at 0.01 µM (NCI-H522 [7]): 81% | growth at 0.01 µM (COLO 205 [8]): 102% | growth at 0.01 µM (SW-620 [9]): 88% | growth at 0.001 µM (MDA-MB-435 [10]): 100% | growth at 0.001 µM (SK-MEL-2): 92% | growth at 0.001 µM (SK-MEL-5): 95% | GI50 [11]: 2.59 µM | TGI [11]: 9.02 µM | CC50 [11, 16]: > 100 µM | GI50 (HCT-116): 1.7 µM | TGI (HCT-116): 5.4 µM | CC50 (HCT-116; [16]): > 100 µM | GI50 (SW-620 [12]): 2.27 µM | TGI (SW-620 [12]): > 100 µM | CC50 (SW-620 [12]; [16]): > 100 µM | GI50 (NCI/ADR-RES): 2.87 µM | TGI (NCI/ADR-RES): > 100 µM | CC50 (NCI/ADR-RES; [16]): > 100 µM | growth at 0.1 µM (K562 [13]): 47% | growth at 0.1 µM [14]: 88% | growth at 0.1 µM (NCI-H460): 87% | growth at 1 µM (UO-31): 11% | growth at 10 µM (HL-60(TB) [15]): -3%
